Reference: ChEMBL document CHEMBL3758168, “Hybrid triazoles: Design and synthesis as potential dual inhibitor of growth and efflux inhibition in tuberculosis” (Eur J Med Chem, 2016)
In brackets after ≈: the same amount, converted by molar mass.

Tests used:
Format in all cases: functional
[1] = tested on: Mycolicibacterium smegmatis; test: Anti-tubercular activity against Mycobacterium smegmatis MC2 155 ATCC 700084 after 3 days by microdilution method; settings: MC2 155 ATCC 700084, 72 h
How it was run: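 M. smegmatis mc2155 grown in MB7H9 + 10% OADC at 37 °C with shaking to OD600 0.8. Inoculum set to 0.5 McFarland, diluted 1:100, and mixed 1:1 with two-fold serial dilutions in MB7H9. Plates incubated 3 days at 37 °C with growth and sterility controls. MIC taken as the lowest concentration with no visible growth.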

[2] = tested on: Mycobacterium tuberculosis; test: Antibacterial activity against Mycobacterium tuberculosis H37Rv ATCC 27294T assessed as isoniazid MIC at 64 ug/ml after 7 days by microdilution checkerboard assay; settings: 168 h
How it was run: (§1)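 Two-dimensional checkerboard in H37Rv at 10^5 CFU/ml in MB7H9/OADC. Partner drug (amikacin, EtBr, isoniazid, ofloxacin or rifampin) two-fold serially diluted across columns 3-11. Test compound two-fold serially diluted down rows 2-6. Plates incubated 7 days at 37 °C, then MTT added overnight. […] Run in triplicate.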

[3] = tested on: Mycobacterium tuberculosis; test: Antibacterial activity against Mycobacterium tuberculosis H37Rv ATCC 27294T assessed as ethidium bromide MIC at 128 ug/ml after 7 days by microdilution checkerboard assay; settings: 168 h; how it was run: as §1
[4] = tested on: Mycobacterium tuberculosis; test: Antibacterial activity against Mycobacterium tuberculosis H37Rv ATCC 27294T assessed as ethidium bromide MIC at 32 ug/ml after 7 days by microdilution checkerboard assay; settings: 168 h; how it was run: as §1
[5] = tested on: Mycobacterium tuberculosis; test: Antibacterial activity against Mycobacterium tuberculosis H37Rv ATCC 27294T assessed as ethidium bromide MIC at 2 ug/ml after 7 days by microdilution checkerboard assay; settings: 168 h; how it was run: as §1
[6] = tested on: Mycobacterium tuberculosis; test: Antibacterial activity against Mycobacterium tuberculosis H37Rv ATCC 27294T assessed as ethidium bromide MIC at 8 ug/ml after 7 days by microdilution checkerboard assay; settings: 168 h; how it was run: as §1
[7] = tested on: Mycobacterium tuberculosis; test: Antibacterial activity against Mycobacterium tuberculosis H37Rv ATCC 27294T assessed as ethidium bromide MIC at 16 ug/ml after 7 days by microdilution checkerboard assay; settings: 168 h; how it was run: as §1
[8] = tested on: Mycobacterium tuberculosis; test: Antibacterial activity against Mycobacterium tuberculosis H37Rv ATCC 27294T assessed as ofloxacin MIC at 128 ug/ml after 7 days by microdilution checkerboard assay; settings: 168 h; how it was run: as §1
[9] = tested on: Mycobacterium tuberculosis; test: Antibacterial activity against Mycobacterium tuberculosis H37Rv ATCC 27294T assessed as ofloxacin MIC at 32 ug/ml after 7 days by microdilution checkerboard assay; settings: 168 h; how it was run: as §1
[10] = tested on: Mycobacterium tuberculosis; test: Antibacterial activity against Mycobacterium tuberculosis H37Rv ATCC 27294T assessed as ofloxacin MIC at 64 ug/ml after 7 days by microdilution checkerboard assay; settings: 168 h; how it was run: as §1
[11] = tested on: Mycobacterium tuberculosis; test: Antibacterial activity against Mycobacterium tuberculosis H37Rv ATCC 27294T assessed as ofloxacin MIC at 2 ug/ml after 7 days by microdilution checkerboard assay; settings: 168 h; how it was run: as §1
[12] = tested on: Mycobacterium tuberculosis; test: Antibacterial activity against Mycobacterium tuberculosis H37Rv ATCC 27294T assessed as ofloxacin MIC at 4 ug/ml after 7 days by microdilution checkerboard assay; settings: 168 h; how it was run: as §1
[13] = tested on: Mycobacterium tuberculosis; test: Antibacterial activity against Mycobacterium tuberculosis H37Rv ATCC 27294T assessed as ofloxacin MIC at 8 ug/ml after 7 days by microdilution checkerboard assay; settings: 168 h; how it was run: as §1
[14] = tested on: Mycobacterium tuberculosis; test: Antibacterial activity against Mycobacterium tuberculosis H37Rv ATCC 27294T assessed as ofloxacin MIC at 16 ug/ml after 7 days by microdilution checkerboard assay; settings: 168 h; how it was run: as §1
[15] = tested on: Mycobacterium tuberculosis; test: Antibacterial activity against Mycobacterium tuberculosis H37Rv ATCC 27294T assessed as amikacin MIC at 128 ug/ml after 7 days by microdilution checkerboard assay; settings: 168 h; how it was run: as §1
[16] = tested on: Mycobacterium tuberculosis; test: Antibacterial activity against Mycobacterium tuberculosis H37Rv ATCC 27294T assessed as amikacin MIC at 32 ug/ml after 7 days by microdilution checkerboard assay; settings: 168 h; how it was run: as §1
[17] = tested on: Mycobacterium tuberculosis; test: Antibacterial activity against Mycobacterium tuberculosis H37Rv ATCC 27294T assessed as amikacin MIC at 64 ug/ml after 7 days by microdilution checkerboard assay; settings: 168 h; how it was run: as §1
[18] = tested on: Mycobacterium tuberculosis; test: Antibacterial activity against Mycobacterium tuberculosis H37Rv ATCC 27294T assessed as amikacin MIC at 2 ug/ml after 7 days by microdilution checkerboard assay; settings: 168 h; how it was run: as §1
[19] = tested on: Mycobacterium tuberculosis; test: Antibacterial activity against Mycobacterium tuberculosis H37Rv ATCC 27294T assessed as amikacin MIC at 4 ug/ml after 7 days by microdilution checkerboard assay; settings: 168 h; how it was run: as §1
[20] = tested on: Mycobacterium tuberculosis; test: Modulation factor, ratio of ofloxacin MIC to compound MIC for Mycobacterium tuberculosis H37Rv ATCC 27294T at 128 ug/ml in presence of ofloxacin
[21] = tested on: Mycobacterium tuberculosis; test: Modulation factor, ratio of ethidium bromide MIC to compound MIC for Mycobacterium tuberculosis H37Rv ATCC 27294T at 128 ug/ml in presence of ethidium bromide
[22] = tested on: Mycobacterium tuberculosis; test: Antibacterial activity against Mycobacterium tuberculosis H37Rv ATCC 27294T assessed as amikacin MIC at 8 ug/ml after 7 days by microdilution checkerboard assay; settings: 168 h; how it was run: as §1
[23] = tested on: Mycobacterium tuberculosis; test: Antibacterial activity against Mycobacterium tuberculosis H37Rv ATCC 27294T assessed as amikacin MIC at 16 ug/ml after 7 days by microdilution checkerboard assay; settings: 168 h; how it was run: as §1
[24] = tested on: Mycobacterium tuberculosis; test: Antibacterial activity against Mycobacterium tuberculosis H37Rv ATCC 27294T assessed as rifampin MIC at 128 ug/ml after 7 days by microdilution checkerboard assay; settings: 168 h
How it was run: (§2)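 M. tuberculosis H37Rv grown in MB7H9 + 10% OADC at 37 °C to OD600 0.8; plates inoculated at 10^5 CFU/ml. Rifampicin two-fold serially diluted across columns, test compound two-fold diluted down rows (two-dimensional checkerboard). Sealed, 37 °C for seven days, then MTT added and incubated overnight. MIC read as no colour change. Triplicate.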

[25] = tested on: Mycobacterium tuberculosis; test: Antibacterial activity against Mycobacterium tuberculosis H37Rv ATCC 27294T assessed as rifampin MIC at 2 ug/ml after 7 days by microdilution checkerboard assay; settings: 168 h; how it was run: as §2
[26] = tested on: Mycobacterium tuberculosis; test: Antibacterial activity against Mycobacterium tuberculosis H37Rv ATCC 27294T assessed as rifampin MIC at 4 ug/ml after 7 days by microdilution checkerboard assay; settings: 168 h; how it was run: as §2
[27] = tested on: Mycobacterium tuberculosis; test: Antibacterial activity against Mycobacterium tuberculosis H37Rv ATCC 27294T assessed as rifampin MIC at 8 ug/ml after 7 days by microdilution checkerboard assay; settings: 168 h; how it was run: as §2
[28] = tested on: Mycobacterium tuberculosis; test: Modulation factor, ratio of isoniazid MIC to compound MIC for Mycobacterium tuberculosis H37Rv ATCC 27294T at 128 ug/ml in presence of isoniazid
[29] = tested on: Mycobacterium tuberculosis; test: Modulation factor, ratio of refampin MIC to compound MIC for Mycobacterium tuberculosis H37Rv ATCC 27294T at 64 ug/ml in presence of refampin
[30] = tested on: Mycobacterium tuberculosis; test: Modulation factor, ratio of refampin MIC to compound MIC for Mycobacterium tuberculosis H37Rv ATCC 27294T at 128 ug/ml in presence of refampin
[31] = tested on: Mycobacterium tuberculosis; test: Modulation factor, ratio of amikacin MIC to compound MIC for Mycobacterium tuberculosis H37Rv ATCC 27294T at 128 ug/ml in presence of amikacin

CCCSc1nnc(COc2ccccc2C2=NOC(c3ccc(Cl)cc3Cl)C2)n1NC(=O)CCl (stereo unspecified)
MIC [1]: 4 µg/mL (≈ 7.21 µM) | MIC [2]: 0.1 µg/mL | MIC [3]: 0.39 µg/mL | MIC [4]: 12.5 µg/mL | MIC [5]: 12.5 µg/mL | MIC [6]: 12.5 µg/mL | MIC [7]: 12.5 µg/mL | MIC [8]: 0.625 µg/mL | MIC [9]: 1 µg/mL | MIC [10]: 1 µg/mL | MIC [11]: 2 µg/mL | MIC [12]: 2 µg/mL | MIC [13]: 1 µg/mL | MIC [14]: 1 µg/mL | MIC [15]: 0.125 µg/mL | MIC [16]: 1 µg/mL | MIC [17]: 1 µg/mL | MIC [18]: 1 µg/mL | MIC [19]: 1 µg/mL | Ratio [20]: 32 | Ratio [21]: 32 | MIC [22]: 1 µg/mL | MIC [23]: 1 µg/mL | MIC [24]: 0.0156 µg/mL | MIC [25]: 0.5 µg/mL | MIC [26]: 0.5 µg/mL | MIC [27]: 0.5 µg/mL | Ratio [28]: 64 | Ratio [29]: 4 | Ratio [30]: 64 | Ratio [31]: 16
